Experiments:
Mus musculus [1] = organism: Mus musculus; assay: 50% inhibition of solid tumor growth (Sarcoma 180 cells) in mice; type: functional
Procedure, shortened: (§1)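 Sarcoma 180 cells inoculated sc into the axillary region of ddY mice on day 0; compound given iv on day 1. Tumor volume compared treated versus control (T/C). ED50 is the dose giving 50% inhibition of tumor growth, from the dose-response curve. Optimal dose also recorded.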

Mus musculus [2] = organism: Mus musculus; assay: T/C value was measured as tumor volume in the treated versus control mice.; type: functional; procedure, shortened: as §1
[3] = Optimal dose was measured against sarcoma 180 cell in mice; type: functional, Mus musculus; procedure, shortened: as §1
HeLa = assay: Inhibition of HeLa S3 cell growth relative to mitomycin C action (ratio of IC50 values); type: functional, Homo sapiens
Procedure, shortened: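 HeLa S3 cells plated on day 0 and exposed to drug for 1 h on day 1. IC50 is the concentration giving 50% growth inhibition, taken from the concentration-response curve. Reported as IC50 of test compound divided by IC50 of mitomycin C.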

SMILES	ED50 (Mus musculus [1])	T/C (Mus musculus [2])	OD [3]	IC50 ratio (HeLa)
CO[C@@]12[C@H](COC(N)=O)C3=C(C(=O)C=C(N)C3=O)N1C[C@H]1[C@@H]2N1C (stereo not given in full)	8.4 mg/kg	0.08	20 mg/kg	16
CO[C@@]12[C@H](COC(N)=O)C3=C(C(=O)C(Br)=C(N)C3=O)N1C[C@H]1[C@@H]2N1C (stereo not given in full)	–	0.63	4 mg/kg	1.9
COC1=C(Cl)C(=O)C2=C(C1=O)[C@@H](COC(N)=O)[C@@]1(OC)[C@H]3N[C@H]3CN21	–	–	–	2.5
CC1=C(N)C(=O)C2=C(C1=O)N1C[C@H]3[C@H](N3C)[C@]1(O)[C@H]2COC(N)=O (stereo not given in full)	–	0.59	100 mg/kg	>20
COC1=CC(=O)C2=C(C1=O)[C@@H](COC(N)=O)[C@@]1(OC)[C@H]3N[C@H]3CN21	1.6 mg/kg	0.45	2 mg/kg	0.3
COC1=C(Br)C(=O)C2=C(C1=O)[C@@H](COC(N)=O)[C@@]1(OC)[C@@H]3[C@H](CN21)N3C (stereo not given in full)	–	0.97	14 mg/kg	>4.8
COC1=CC(=O)C2=C(C1=O)[C@H](COC(N)=O)[C@@]1(O)[C@@H]3[C@H](CN21)N3C (stereo not given in full)	11 mg/kg	0.31	20 mg/kg	16
COC1=C(C)C(=O)C2=C(C1=O)[C@H](COC(N)=O)[C@@]1(O)[C@@H]3[C@H](CN21)N3C (stereo not given in full) [MITOMYCIN B]	2.8 mg/kg	0.37	4 mg/kg	0.29
COC1=C(C)C(=O)C2=C(C1=O)[C@@H](COC(N)=O)[C@@]1(OC)[C@H]3N[C@H]3CN21 [MITOMYCIN A]	1.3 mg/kg	0.2	1.8 mg/kg	0.0035
CO[C@@]12[C@H](COC(N)=O)C3=C(C(=O)C(C)=C(N)C3=O)N1C[C@H]1[C@@H]2N1C (stereo not given in full) [PORFIROMYCIN]	16 mg/kg	0.23	40 mg/kg	9.5
CO[C@@]12[C@H](COC(N)=O)C3=C(C(=O)C(Cl)=C(N)C3=O)N1C[C@@H]1N[C@@H]12	1.4 mg/kg	0.14	2.7 mg/kg	0.37
CN1[C@H]2[C@@H]1CN1C3=C(C(=O)C(N)=CC3=O)[C@H](COC(N)=O)[C@@]21O (stereo not given in full)	33 mg/kg	0.26	100 mg/kg	>71
CO[C@@]12[C@H](COC(N)=O)C3=C(C(=O)C=C(N)C3=O)N1C[C@@H]1N[C@@H]12	2.6 mg/kg	0.25	5 mg/kg	3.2
COC1=C(Br)C(=O)C2=C(C1=O)[C@@H](COC(N)=O)[C@@]1(OC)[C@H]3N[C@H]3CN21	8.4 mg/kg	0.47	14 mg/kg	1.9
COC1=C(Br)C(=O)C2=C(C1=O)[C@H](COC(N)=O)[C@@]1(O)[C@@H]3[C@H](CN21)N3C (stereo not given in full)	22 mg/kg	0.44	30 mg/kg	>3.7
COC1=C(C)C(=O)C2=C(C1=O)[C@@H](COC(N)=O)[C@@]1(OC)[C@@H]3[C@H](CN21)N3C (stereo not given in full) [N-METHYL-MITOMYCIN A]	6.5 mg/kg	0.32	8 mg/kg	<0.031
CO[C@@]12[C@H](COC(N)=O)C3=C(C(=O)C(C)=C(N)C3=O)N1C[C@@H]1N[C@@H]12 [MITOMYCIN]	1.6 mg/kg	0.27	3.1 mg/kg	0.49
COC1=C(Cl)C(=O)C2=C(C1=O)[C@H](COC(N)=O)[C@@]1(O)[C@@H]3[C@H](CN21)N3C (stereo not given in full)	–	0.62	20 mg/kg	11
COC1=CC(=O)C2=C(C1=O)[C@@H](COC(N)=O)[C@@]1(OC)[C@@H]3[C@H](CN21)N3C (stereo not given in full)	7.1 mg/kg	0.36	10 mg/kg	0.29
CO[C@@]12[C@H](COC(N)=O)C3=C(C(=O)C(Cl)=C(N)C3=O)N1C[C@H]1[C@@H]2N1C (stereo not given in full)	2.3 mg/kg	0.11	4 mg/kg	0.76
CN1[C@H]2[C@@H]1CN1C3=C(C(=O)C(N)=C(Cl)C3=O)[C@H](COC(N)=O)[C@@]21O (stereo not given in full)	17 mg/kg	0.43	20 mg/kg	>20
CN1[C@H]2[C@@H]1CN1C3=C(C(=O)C(N)=C(Br)C3=O)[C@H](COC(N)=O)[C@@]21O (stereo not given in full)	–	0.55	30 mg/kg	>35

Reference: ChEMBL document CHEMBL1128498, “Synthesis and antitumor activity of various 6-demethylmitomycins and 6-demethyl-6-halomitomycins” (1995)
